Converted amounts (≈) assume the structure as drawn.
Legend:
Format in all cases: functional
Pseudomonas sp. [1] = assay: Antibacterial activity against Pseudomonas sp. B13 GFP1 containing multiresistance plasmid pRSB101
Escherichia coli [2] = assay: Antibacterial activity against Escherichia coli DH5-alpha containing pUC18; conditions: DH5alpha
How it was run: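 MIC measured for E. coli DH5α transformed with the empty vector pUC18, which served as the control. It was tested alongside DH5α carrying pUC18 clones of PCR-amplified fragments of the pRSB111 macrolide resistance region (mphR(E), mph(E), mrx(E)).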

Pseudomonas sp. [3] = assay: Antibacterial activity against Pseudomonas sp. B13 GFP1
Escherichia coli [4] = assay: Antibacterial activity against Escherichia coli DH5-alpha containing macrolide-resistant pUC18-mph(E) region; conditions: DH5alpha
How it was run: (§1)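 Host is E. coli DH5α carrying pUC18 with PCR-amplified fragments of the pRSB111 macrolide resistance region (covering mphR(E), mph(E) and/or mrx(E)). MIC is read per recombinant strain, with DH5α carrying empty pUC18 as control.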

Pseudomonas sp. [5] = assay: Antibacterial activity against Pseudomonas sp. B13 GFP1 containing macrolide resistance plasmid pRSB111
How it was run: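 Host is Pseudomonas sp. strain B13 GFP1 carrying pRSB111, captured by exogenous mating from wastewater-plant final effluent. It is maintained in LB with erythromycin (300 μg/ml) at 30°C. MIC is in μg/ml, with the plasmid-free B13 GFP1 strain tested alongside.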

Escherichia coli [6] = assay: Antibacterial activity against Escherichia coli DH5alpha containing macrolide-resistant pUC18-mph(E)-mrx(E) region; how it was run: as §1
Escherichia coli [7] = assay: Antibacterial activity against Escherichia coli DH5-alpha containing macrolide-resistant pUC18-mrx(E) region; conditions: DH5alpha; how it was run: as §1

SMILES	MIC (Pseudomonas sp. [1]) [µg/mL]	MIC (Escherichia coli [2]) [µg/mL]	MIC (Pseudomonas sp. [3]) [µg/mL]	MIC (Escherichia coli [4]) [µg/mL]	MIC (Pseudomonas sp. [5]) [µg/mL]	MIC (Escherichia coli [6]) [µg/mL]	MIC (Escherichia coli [7]) [µg/mL]
CC[C@H]1OC(=O)[C@H](C)[C@@H](O[C@H]2C[C@@](C)(OC)[C@@H](O)[C@H](C)O2)[C@H](C)[C@@H](O[C@@H]2O[C@H](C)C[C@H](N(C)C)[C@H]2O)[C@](C)(O)C[C@@H](C)C(=O)[C@H](C)[C@@H](O)[C@]1(C)O [ERYTHROMYCIN]	2500 (≈ 3410 µM)	200 (≈ 273 µM)	20 (≈ 27.3 µM)	250 (≈ 341 µM)	2500 (≈ 3410 µM)	2400 (≈ 3270 µM)	150 (≈ 204 µM)
CC[C@H]1OC(=O)C[C@@H](O)[C@H](C)[C@@H](O[C@@H]2O[C@H](C)[C@@H](O[C@H]3C[C@@](C)(O)[C@@H](O)[C@H](C)O3)[C@H](N(C)C)[C@H]2O)[C@@H](CC=O)C[C@@H](C)C(=O)/C=C/C(C)=C/[C@@H]1CO[C@@H]1O[C@H](C)[C@@H](O)[C@@H](OC)[C@H]1OC [TYLOSIN]	150 (≈ 164 µM)	–	150 (≈ 164 µM)	–	400 (≈ 437 µM)	–	–
CC[C@H]1OC(=O)[C@H](C)[C@@H](O[C@H]2C[C@@](C)(OC)[C@@H](O)[C@H](C)O2)[C@H](C)[C@@H](O[C@@H]2O[C@H](C)C[C@H](N(C)C)[C@H]2O)[C@](C)(O)C[C@@H](C)/C(=N\OCOCCOC)[C@H](C)[C@@H](O)[C@]1(C)O [ROXITHROMYCIN]	1200 (≈ 1430 µM)	450 (≈ 538 µM)	25 (≈ 29.9 µM)	550 (≈ 657 µM)	1400 (≈ 1670 µM)	2500 (≈ 2990 µM)	300 (≈ 358 µM)

Reference: ChEMBL document CHEMBL1142173, “Novel macrolide resistance module carried by the IncP-1beta resistance plasmid pRSB111, isolated from a wastewater treatment plant” (2007)
